Assay outcomes as filed in PubChem BioAssay.
L major viab: Leishmania major promastigote growth inhibition, primary screen; Leishmania major promastigotes, resazurin fluorescence viability; inhibition, % at 10 µM; hit rate 9% among 200,000; AID 1063, 2008; in the data active means inhibition above about 50%;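 further: promastigotes grown with compound for 44 hours at 28 °C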
WT yeast gro inh: growth inhibition of WT strain, primary screen, mitochondrial fusion inhibitor project, WT and mutant strains, chemical genetic | mitochondrial fusion phenotypic screen | inhibition, % at 10 µM | hit rate 2.1% among 190,000 | AID 1362, 2008; in the data active means inhibition above about 58%; tested in S. cerevisiae
KCC2 mod: KCC2 cotransporter modulators, thallium flux, primary screen, cell-based, HEK293 KCC2, FluoZin-2 fluorescence, MLSMR; Solute carrier family 12 member 5 (Homo sapiens), Q9H2X9; KCC2 cells, thallium flux FluoZin-2 fluorescence; B-score of Tl+ flux slope (higher = more flux/activation; lower = inhibition) at 10 µM; hit rate 2.2% among 190,000;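 active means thallium flux slope and its plate-corrected score both differing from the plate sample mean at a set confidence after two filtering rounds, in either direction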;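 further: slope of fluorescence scaled to starting intensity during 10 to 20 s after thallium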
Diaph inh CS: diaphorase inhibitors and chemical oxidizers, primary screen, counter-screen for diaphorase-coupled primary assays, biochemical, uHTS, resorufin fluorescence | diaphorase resazurin-to-resorufin fluorescence, NADH, 16 min; bacterial (C. kluyveri) enzyme, not human | inhibition, % at 20 µM | hit rate 0.69% among 190,000;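 active means primary screen inhibition at 20 µM above a set limit, cut at about 50% in these data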;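 further: plate controls were DMSO with full reaction for no effect and wells lacking NADH for full effect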
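Test system: diaphorase enzyme from Clostridium kluyveri; amount: diaphorase at 0.14 U/mL in enzyme working solution; detection: fluorescence of resorufin formed from resazurin, Ex 544/Em 590 nm; times: reaction incubation of 16 min at room temperature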
Diaphorase act: compounds boosting diaphorase resazurin reduction – biochemical, uHTS, resorufin fluorescence, counter-screen for diaphorase-coupled primary assays, primary screen; hit rate 0.005% among 190,000; Diaphorase/resazurin coupled assay, 16 min; stronger effect = higher value; 1 = vehicle wells, 0 = NADH-free wells; activation factor at 20 µM; AID 1229, 2008;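 active means diaphorase activity raised at least twofold by the compound at 20 µM; inactive means activation factor below 2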
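Measured by – red resorufin fluorescence at 544/590 nm excitation/emission · Test system – Clostridium kluyveri diaphorase, purified enzyme · Incubation – reaction time 16 min, room temperature · Buffer or medium – 50 mM HEPES pH 7.4 with 4.542 mM MgCl2, 0.005% Tween 20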
ROMK primary: ROMK potassium channel modulators, primary screen, cell-based, thallium flux, MLSMR library | ATP-sensitive inward rectifier potassium channel 1 (Homo sapiens), P48048 | Tet-inducible ROMK, thallium flux fluorescence; actives lie on both sides | B-score at 10 µM | hit rate 2% among 130,000 | AID 1918, 2009;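 active means signal ratio slope over the read window, or its plate-corrected B-score, at least 3 SD from the plate mean, either direction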;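 further: B-score of the F/F0 ratio slope over 7 to 12 s after thallium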
KCC2 secondary: KCC2 modulators in sodium-free buffer, confirmation, cell-based, HEK293 KCC2, thallium flux, secondary assay; shares compounds with KCC2 mod; FluoZin2 fluorescence; stronger effect = higher value; normalised thallium flux (F/F0 slope) at 10 µM; hit rate 15% among 3,700; AID 1713, 2009;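 active means thallium flux slope above the same plate's solvent-only control mean plus 3 SD; inconclusive means the two replicate wells disagree; inactive means no significant difference from solvent-only control wells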
KCC2 bumet counter: thallium flux persisting under bumetanide in KCC2 cells, confirmation, counter-screen for KCC2 modulator project, cell-based, HEK293 KCC2, FluoZin2, secondary assay 3 | shares compounds with KCC2 mod | HEK293-KCC2 + bumetanide/ouabain; stronger effect = higher value | normalized thallium flux at 10 µM | hit rate 49% among 3,700;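 active means thallium entry rate above the same plate's blocked-transporter control wells by more than 3 SD; inconclusive means the two repeat wells disagree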;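 further: raw slope of fluorescence over initial fluorescence between 10 and 20 s after thallium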
KCC2 secondary2: KCC2 modulators without ouabain present, confirmation, cell-based, HEK293 KCC2, thallium flux, FluoZin2, secondary assay 2. thallium flux FluoZin2 fluorescence; actives lie on both sides; F/F0 rise rate, 10–20 s post-thallium. normalized thallium flux at 10 µM. hit rate 23% among 3,700. shares compounds with KCC2 mod;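 active means thallium flux slope more than 3 SD above or below the plate's solvent-only control mean, mostly below; inconclusive means the two repeat wells disagreed; inactive means no significant shift from solvent-only controls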;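 further: raw slope with 0.1% DMSO as baseline and bumetanide as block control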
HEK counter1: thallium flux modulation in parental HEK cells, confirmation, counter-screen for KCC2 modulator project, cell-based, counterscreen 1. HEK293 parental cells, thallium flux FluoZin2, ouabain; baseline-ratio fluorescence slope, 10–20 s after thallium. hit rate 46% among 3,700. thallium flux rate (normalised fluorescence) at 10 µM. shares compounds with KCC2 mod;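 active means thallium flux rate significantly above the same plate's solvent-only control wells, beyond their mean plus 3 SD; inconclusive means the two replicate wells gave conflicting results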
KCC2 ouabain: KCC2 inhibitors and activators, ouabain retest, confirmation, HEK-KCC2 cells; shares compounds with KCC2 mod; HEK293-KCC2, thallium flux FluoZin2 fluorescence; bidirectional: low = inhibitor, high = activator; raw Tl+ flux slope (below DMSO = inhibition, above = activation) at 10 µM; hit rate 48% among 3,700; AID 1717, 2009;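 active means thallium flux slope beyond 3 SD from same-plate DMSO control mean in most replicates, usually higher, sometimes lower; inconclusive means repeat tests gave conflicting results; inactive means no significant difference from controls in most replicates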;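 further: slope of initial-normalized fluorescence between seconds 10 and 20 after thallium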
HEK293 Tl flux2: native HEK Tl+ uptake effects, second counter-screen – HEK cells, counterscreen 2, counter-screen for KCC2 modulator project, confirmation | shares compounds with KCC2 mod | HEK293 parental, thallium flux FluoZin-2 fluorescence slope | thallium flux slope at 10 µM | hit rate 33% among 3,700 | AID 1718, 2009;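 active means thallium flux slope above the same plate's solvent-control mean plus 3 SD in both duplicate wells; inconclusive means duplicate wells that disagreed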;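 further: run without ouabain in cells lacking the KCC2 cotransporter; slope of fluorescence scaled to its starting value between 10 and 20 s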
The depositor's hits bear a star. Shown are actives, neighbours in structure and some others; about 12% of the full set was active somewhere.

Results for CN=c1scc(-c2ccccc2F)n1/N=C(\C)c1cccnc1 ?
L major viab: 15; WT yeast gro inh: 71*; KCC2 mod: -3.9*; Diaph inh CS: -7; Diaphorase act: 1.1; ROMK primary: -0.14; KCC2 secondary: 0.007; KCC2 bumet counter: 0.0048; KCC2 secondary2: inconclusive; HEK counter1: 0.0077; KCC2 ouabain: inconclusive; HEK293 Tl flux2: 0.011

How did CC(C)C(CCNC(=O)CC(Cc1ccccc1)c1ccco1)c1ccco1 (stereo not given) do in these assays?
L major viab: 2; WT yeast gro inh: 14; KCC2 mod: -4.5*; Diaph inh CS: 12; Diaphorase act: 0.9; KCC2 secondary: inconclusive; KCC2 bumet counter: 0.005; KCC2 secondary2: inconclusive; HEK counter1: inconclusive; KCC2 ouabain: 0.016*; HEK293 Tl flux2: 0.0095

What do the screens show for `COc1ccc(N=Nc2ccc(O)c3ncccc23)cc1`?
KCC2 mod: 32*; KCC2 secondary: 0.019; KCC2 bumet counter: 0.034*; KCC2 secondary2: 0.032; HEK counter1: 0.02*; KCC2 ouabain: 0.027*; HEK293 Tl flux2: 0.019*

What do the screens show for `Cc1cc2ccccc2n1CCNC(=O)Cc1cccc2ccccc12`?
L major viab: 21; WT yeast gro inh: -2; Diaph inh CS: 2; Diaphorase act: 1

What do the screens show for `CCCn1c(SCC(=O)NC(=O)NC(C)(C)C)n[nH]c1=O`?
L major viab: -6; WT yeast gro inh: 13; KCC2 mod: -0.25; Diaph inh CS: 0; Diaphorase act: 1; ROMK primary: 0.25

How did COCCNC(=O)c1cc(Br)ccc1Cl do in these assays?
L major viab: -3; WT yeast gro inh: 5; KCC2 mod: -4.5*; Diaph inh CS: 8; Diaphorase act: 0.9; ROMK primary: 0.17; KCC2 secondary: 0.011; KCC2 bumet counter: 0.035*; KCC2 secondary2: 0.033; HEK counter1: 0.019*; KCC2 ouabain: 0.028; HEK293 Tl flux2: inconclusive
